Data taken from ChEMBL document CHEMBL3774312, “5-Substituted 3-isopropyl-7-[4-(2-pyridyl)benzyl]amino-1(2)H-pyrazolo[4,3-d]pyrimidines with anti-proliferative activity as potent and selective inhibitors of cyclin-dependent kinases” (Eur J Med Chem, 2016).
Activity calls are given as the source filed them. No cut-off for these calls is given here.

Tests used:
[1] = target: Cyclin-dependent kinase 2 (Homo sapiens) (UniProt P24941); test: Inhibition of CDK2 in human G361 cells assessed as reduction in phosphorylation of RNA polymerase 2 at C-terminus at 0.1 to 1 uM incubated for 24 hrs by immunoblotting analysis; format: cell-based; conditions: G-361
Outline: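 Treated G361 cells were lysed in Laemmli buffer, run on SDS-PAGE and blotted to nitrocellulose. Blots were probed overnight with antibodies to RNA polymerase II phosphorylated at S5 and S2, and to total RNA polymerase II (ARNA-3). Peroxidase secondaries were then applied and signal was detected by ECL with a CCD camera.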

[2] = target: Cyclin-dependent kinase 4 (Homo sapiens, UniProt P11802); test: Inhibition of CDK4 (unknown origin)
[3] = target: Dual specificity tyrosine-phosphorylation-regulated kinase 1A (Homo sapiens) (UniProt Q13627); test: Inhibition of recombinant DYRK1A (unknown origin) assessed as residual activity at 1 uM relative to control
[4] = target: Casein kinase I isoform delta (Homo sapiens) (UniProt P48730); test: Inhibition of recombinant CK1delta (unknown origin) assessed as residual activity at 1 uM relative to control
[5] = target: AMP-activated protein kinase, AMPK (Homo sapiens) (UniProt P54646+O43741+P54619+Q9UGJ0+Q9Y478+Q13131+Q9UGI9); test: Inhibition of recombinant human AMPK assessed as residual activity at 1 uM relative to control; format: protein-complex assay
MCF7 [6] = test: Cytotoxicity against human MCF7 cells assessed as reduction in cell viability after 72 hrs by calcein AM staining based fluorescence assay; format: functional
Outline: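 Cells were grown in DMEM with 10% FBS, penicillin and streptomycin at 37 °C in 5% CO2. Three doses were tested in triplicate for 72 h.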

[7] = Cell cycle arrest in BrdU pulse-labelled human HCT116 cells assessed as accumulation at late S phase at 125 to 500 nM after 24 hrs by propidium iodide staining based flow cytometry; format: functional; conditions: HCT-116
[8] = Cell cycle arrest in BrdU pulse-labelled human HCT116 cells assessed as accumulation at late G2/M phase at 125 to 500 nM after 24 hrs by propidium iodide staining based flow cytometry; format: functional; conditions: HCT-116
MCF7 [9] = test: Cell cycle arrest in BrdU pulse-labelled human MCF7 cells assessed as decrease in cells at S phase at 8 to 250 nM after 24 hrs by propidium iodide staining based flow cytometry; format: functional
MCF7 [10] = test: Cell cycle arrest in BrdU pulse-labelled human MCF7 cells assessed as accumulation at subG1 phase at 8 to 250 nM after 24 hrs by propidium iodide staining based flow cytometry; format: functional
HCT-116 [11] = test: Induction of apoptosis in human HCT116 cells assessed as decrease in MCL-1 expression incubated for 24 hrs by immunoblotting analysis; format: functional, cell-based
Outline: (§1)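 HCT-116 cells were treated with different doses for 24 h and harvested into Laemmli buffer. Proteins were separated by SDS-PAGE and blotted to nitrocellulose. Membranes were probed overnight with primary antibodies (anti-PARP F-2, anti-Mcl-1 S-19, anti-p53 DO-1), then with peroxidase secondaries. Bands were detected by ECL with a CCD camera, with tubulin as loading control.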

HCT-116 [12] = test: Induction of apoptosis in human HCT116 cells assessed as PARP1 cleavage incubated for 24 hrs by immunoblotting analysis; format: functional, cell-based; outline: as §1
HCT-116 [13] = test: Induction of apoptosis in human HCT116 cells assessed as increase in p53 expression at 250 to 500 nM incubated for 24 hrs by immunoblotting analysis; format: functional, cell-based; outline: as §1
HCT-116 [14] = test: Induction of apoptosis in human HCT116 cells assessed as caspase3 activation using Ac-DEVD-AMC as substrate preincubated for 24 hrs followed by substrate addition measured after 3 hrs by fluorescence assay; format: functional, cell-based
HCT-116 [15] = test: Induction of apoptosis in human HCT116 cells assessed as caspase7 activation using Ac-DEVD-AMC as substrate preincubated for 24 hrs followed by substrate addition measured after 3 hrs by fluorescence assay; format: functional, cell-based
G-361 [16] = test: Induction of apoptosis in human G361 cells assessed as caspase3 activation using Ac-DEVD-AMC as substrate at 5 times IC50 preincubated for 24 hrs followed by substrate addition measured after 3 hrs by fluorescence assay; format: functional, cell-based
G-361 [17] = test: Induction of apoptosis in human G361 cells assessed as caspase7 activation using Ac-DEVD-AMC as substrate at IC50 preincubated for 24 hrs followed by substrate addition measured after 3 hrs by fluorescence assay; format: functional, cell-based
[18] = target: Dual specificity protein kinase TTK (Homo sapiens) (UniProt P33981); test: Inhibition of recombinant TTK (unknown origin) assessed as residual activity at 1 uM relative to control
[19] = target: Dual specificity mitogen-activated protein kinase kinase 1 (Homo sapiens) (UniProt Q02750); test: Inhibition of recombinant MKK1 (unknown origin) assessed as residual activity at 1 uM relative to control
[20] = target: Eukaryotic elongation factor 2 kinase (Homo sapiens) (UniProt O00418); test: Inhibition of recombinant EF2K (unknown origin) assessed as residual activity at 1 uM relative to control
[21] = target: Serine/threonine-protein kinase PLK1 (Homo sapiens) (UniProt P53350); test: Inhibition of recombinant PLK1 (unknown origin) assessed as residual activity at 1 uM relative to control
[22] = target: Receptor-interacting serine/threonine-protein kinase 2 (Homo sapiens) (UniProt O43353); test: Inhibition of recombinant RIPK2 (unknown origin) assessed as residual activity at 1 uM relative to control
[23] = target: High affinity nerve growth factor receptor (Homo sapiens) (UniProt P04629); test: Inhibition of recombinant TrkA (unknown origin) assessed as residual activity at 1 uM relative to control
[24] = target: Glycogen synthase kinase-3 beta (Homo sapiens) (UniProt P49841); test: Inhibition of recombinant GSK3beta (unknown origin) assessed as residual activity at 1 uM relative to control
[25] = target: 3-phosphoinositide-dependent protein kinase 1 (Homo sapiens) (UniProt O15530); test: Inhibition of recombinant PDK1 (unknown origin) assessed as residual activity at 1 uM relative to control
[26] = target: Tyrosine-protein kinase Lck (Homo sapiens) (UniProt P06239); test: Inhibition of recombinant LCK (unknown origin) assessed as residual activity at 1 uM relative to control
[27] = target: Mitogen-activated protein kinase kinase kinase 7 (Homo sapiens) (UniProt O43318); test: Inhibition of recombinant TAK1 (unknown origin) assessed as residual activity at 1 uM relative to control
[28] = target: Serine/threonine-protein kinase pim-1 (Homo sapiens) (UniProt P11309); test: Inhibition of recombinant PIM1 (unknown origin) assessed as residual activity at 1 uM relative to control
[29] = target: Serine/threonine-protein kinase N2 (Homo sapiens) (UniProt Q16513); test: Inhibition of recombinant PRK2 (unknown origin) assessed as residual activity at 1 uM relative to control
[30] = target: Homeodomain-interacting protein kinase 2 (Homo sapiens) (UniProt Q9H2X6); test: Inhibition of recombinant HIPK2 (unknown origin) assessed as residual activity at 1 uM relative to control
[31] = target: Serine/threonine-protein kinase Sgk1 (Homo sapiens) (UniProt O00141); test: Inhibition of recombinant SGK1 (unknown origin) assessed as residual activity at 1 uM relative to control
Sequence of Serine/threonine-protein kinase Sgk1 (Homo sapiens) (O00141 whole entry): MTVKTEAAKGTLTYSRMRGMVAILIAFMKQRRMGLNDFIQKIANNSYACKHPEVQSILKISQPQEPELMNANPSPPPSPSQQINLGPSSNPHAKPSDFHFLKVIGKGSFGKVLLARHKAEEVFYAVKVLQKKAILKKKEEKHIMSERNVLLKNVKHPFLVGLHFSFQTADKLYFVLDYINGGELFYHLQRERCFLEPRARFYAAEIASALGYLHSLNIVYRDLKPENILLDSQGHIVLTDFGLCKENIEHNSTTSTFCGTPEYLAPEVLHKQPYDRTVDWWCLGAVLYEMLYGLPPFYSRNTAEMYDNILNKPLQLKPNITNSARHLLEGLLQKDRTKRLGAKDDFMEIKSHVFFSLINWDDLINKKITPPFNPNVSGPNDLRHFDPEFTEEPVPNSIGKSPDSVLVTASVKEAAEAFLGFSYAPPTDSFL

Sequence of Serine/threonine-protein kinase PLK1 (Homo sapiens) (P53350 whole entry): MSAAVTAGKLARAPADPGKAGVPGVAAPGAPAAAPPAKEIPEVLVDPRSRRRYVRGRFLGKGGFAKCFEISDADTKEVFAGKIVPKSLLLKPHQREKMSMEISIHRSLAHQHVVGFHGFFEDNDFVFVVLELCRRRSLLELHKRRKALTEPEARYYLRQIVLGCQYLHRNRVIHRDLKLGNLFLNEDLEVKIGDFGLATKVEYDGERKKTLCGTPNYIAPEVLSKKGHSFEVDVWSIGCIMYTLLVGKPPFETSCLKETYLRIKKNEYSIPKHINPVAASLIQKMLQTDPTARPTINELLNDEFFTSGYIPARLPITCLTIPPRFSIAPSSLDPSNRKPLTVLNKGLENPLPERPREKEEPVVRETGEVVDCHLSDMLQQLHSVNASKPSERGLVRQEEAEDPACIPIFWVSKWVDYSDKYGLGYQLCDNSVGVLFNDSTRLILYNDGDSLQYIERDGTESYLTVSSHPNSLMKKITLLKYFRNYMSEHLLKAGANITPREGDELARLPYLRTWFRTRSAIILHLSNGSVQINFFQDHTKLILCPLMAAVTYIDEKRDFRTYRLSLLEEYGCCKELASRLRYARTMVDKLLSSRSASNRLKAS
Sequence of Cyclin-dependent kinase 4 (P11802 whole entry): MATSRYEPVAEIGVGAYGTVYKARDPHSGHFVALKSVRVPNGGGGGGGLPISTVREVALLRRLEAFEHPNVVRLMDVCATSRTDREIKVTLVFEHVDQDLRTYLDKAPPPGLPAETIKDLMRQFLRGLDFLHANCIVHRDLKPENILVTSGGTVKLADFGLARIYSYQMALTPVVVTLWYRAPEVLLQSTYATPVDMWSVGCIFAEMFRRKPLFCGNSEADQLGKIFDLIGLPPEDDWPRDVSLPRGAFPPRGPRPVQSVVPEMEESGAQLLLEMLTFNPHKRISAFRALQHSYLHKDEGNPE
Sequence of Eukaryotic elongation factor 2 kinase (Homo sapiens) (O00418 whole entry): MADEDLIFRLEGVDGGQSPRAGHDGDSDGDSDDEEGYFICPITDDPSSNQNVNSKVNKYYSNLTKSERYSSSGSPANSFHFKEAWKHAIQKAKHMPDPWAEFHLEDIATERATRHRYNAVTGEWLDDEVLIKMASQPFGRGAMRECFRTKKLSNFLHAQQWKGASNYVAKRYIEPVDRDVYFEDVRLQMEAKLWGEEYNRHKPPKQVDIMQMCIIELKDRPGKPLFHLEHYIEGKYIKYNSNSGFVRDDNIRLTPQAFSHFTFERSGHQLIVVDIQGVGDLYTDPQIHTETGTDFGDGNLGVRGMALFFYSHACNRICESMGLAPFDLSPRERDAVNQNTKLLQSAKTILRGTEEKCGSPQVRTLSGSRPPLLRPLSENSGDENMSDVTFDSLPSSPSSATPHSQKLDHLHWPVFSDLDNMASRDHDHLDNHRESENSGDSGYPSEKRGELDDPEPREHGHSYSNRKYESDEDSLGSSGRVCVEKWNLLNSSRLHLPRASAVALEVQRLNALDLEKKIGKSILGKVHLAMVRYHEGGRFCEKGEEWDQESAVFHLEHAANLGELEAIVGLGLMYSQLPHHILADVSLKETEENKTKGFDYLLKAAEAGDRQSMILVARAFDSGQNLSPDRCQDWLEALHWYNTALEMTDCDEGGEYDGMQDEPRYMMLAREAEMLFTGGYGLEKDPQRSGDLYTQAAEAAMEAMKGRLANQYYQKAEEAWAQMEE
Sequence of Serine/threonine-protein kinase pim-1 (Homo sapiens) (P11309 whole entry, looked up): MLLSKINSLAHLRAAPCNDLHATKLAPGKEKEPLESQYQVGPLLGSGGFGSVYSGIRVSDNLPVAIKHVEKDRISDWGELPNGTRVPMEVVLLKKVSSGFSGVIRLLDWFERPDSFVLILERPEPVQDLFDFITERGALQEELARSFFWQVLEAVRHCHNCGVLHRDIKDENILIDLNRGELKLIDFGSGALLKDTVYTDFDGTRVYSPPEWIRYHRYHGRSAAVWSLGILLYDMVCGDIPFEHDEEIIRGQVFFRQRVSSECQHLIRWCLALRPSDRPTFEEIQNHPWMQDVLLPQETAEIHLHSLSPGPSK
Sequence of Glycogen synthase kinase-3 beta (Homo sapiens) (P49841 whole entry, looked up): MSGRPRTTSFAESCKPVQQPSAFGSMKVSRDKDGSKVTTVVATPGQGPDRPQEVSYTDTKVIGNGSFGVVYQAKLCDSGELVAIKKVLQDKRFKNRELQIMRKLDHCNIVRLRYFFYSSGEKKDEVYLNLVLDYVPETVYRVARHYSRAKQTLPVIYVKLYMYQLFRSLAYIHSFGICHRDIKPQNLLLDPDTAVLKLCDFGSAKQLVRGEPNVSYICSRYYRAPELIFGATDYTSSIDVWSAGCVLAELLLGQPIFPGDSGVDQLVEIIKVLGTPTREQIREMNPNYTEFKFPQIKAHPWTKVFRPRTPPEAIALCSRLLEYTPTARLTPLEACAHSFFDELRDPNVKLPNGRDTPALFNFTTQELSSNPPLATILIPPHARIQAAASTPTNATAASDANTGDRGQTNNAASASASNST
Sequence of Tyrosine-protein kinase Lck (Homo sapiens) (P06239 2-509 limits assumed): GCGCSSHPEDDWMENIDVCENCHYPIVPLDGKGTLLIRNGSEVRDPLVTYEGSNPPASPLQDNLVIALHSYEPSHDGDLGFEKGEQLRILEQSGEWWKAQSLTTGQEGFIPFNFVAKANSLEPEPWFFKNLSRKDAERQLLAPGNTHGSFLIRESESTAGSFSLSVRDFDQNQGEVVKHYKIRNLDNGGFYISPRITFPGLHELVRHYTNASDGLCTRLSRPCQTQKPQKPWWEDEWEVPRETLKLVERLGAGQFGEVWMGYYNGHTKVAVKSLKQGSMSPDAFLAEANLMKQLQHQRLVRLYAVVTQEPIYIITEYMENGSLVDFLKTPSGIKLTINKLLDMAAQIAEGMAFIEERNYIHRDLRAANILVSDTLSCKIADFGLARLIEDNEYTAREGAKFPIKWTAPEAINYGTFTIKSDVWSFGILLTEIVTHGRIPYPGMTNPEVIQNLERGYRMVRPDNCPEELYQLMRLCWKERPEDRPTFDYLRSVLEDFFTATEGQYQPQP
Sequence of Mitogen-activated protein kinase kinase kinase 7 (Homo sapiens) (O43318 whole entry): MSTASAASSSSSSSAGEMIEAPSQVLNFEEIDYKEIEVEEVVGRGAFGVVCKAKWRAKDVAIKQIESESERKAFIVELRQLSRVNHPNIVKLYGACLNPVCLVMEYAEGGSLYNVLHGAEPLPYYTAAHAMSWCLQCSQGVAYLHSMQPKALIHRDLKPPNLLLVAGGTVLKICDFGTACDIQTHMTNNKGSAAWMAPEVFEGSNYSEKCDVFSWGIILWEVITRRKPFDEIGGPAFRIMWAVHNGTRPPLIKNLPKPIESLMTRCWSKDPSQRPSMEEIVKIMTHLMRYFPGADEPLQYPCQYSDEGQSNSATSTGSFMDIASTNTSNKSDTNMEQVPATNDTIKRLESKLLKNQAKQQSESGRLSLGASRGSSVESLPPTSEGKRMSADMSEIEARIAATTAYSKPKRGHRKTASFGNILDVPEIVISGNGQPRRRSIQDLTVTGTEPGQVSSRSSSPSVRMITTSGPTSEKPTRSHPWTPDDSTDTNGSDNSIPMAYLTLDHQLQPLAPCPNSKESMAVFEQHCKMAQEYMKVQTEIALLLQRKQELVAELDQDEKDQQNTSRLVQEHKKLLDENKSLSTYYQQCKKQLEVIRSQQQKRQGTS
Sequence of Dual specificity mitogen-activated protein kinase kinase 1 (Homo sapiens) (Q02750 whole entry): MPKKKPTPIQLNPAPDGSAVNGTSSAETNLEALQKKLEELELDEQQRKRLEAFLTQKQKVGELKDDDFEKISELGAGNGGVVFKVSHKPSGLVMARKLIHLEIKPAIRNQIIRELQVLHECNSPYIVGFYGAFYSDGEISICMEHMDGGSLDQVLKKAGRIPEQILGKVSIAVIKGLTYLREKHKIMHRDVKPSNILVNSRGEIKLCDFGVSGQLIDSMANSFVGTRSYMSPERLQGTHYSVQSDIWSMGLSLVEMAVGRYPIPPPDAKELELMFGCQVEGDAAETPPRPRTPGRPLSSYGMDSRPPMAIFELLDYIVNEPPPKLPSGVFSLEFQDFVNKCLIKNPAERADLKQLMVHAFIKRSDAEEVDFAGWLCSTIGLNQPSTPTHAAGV
Sequence of 3-phosphoinositide-dependent protein kinase 1 (Homo sapiens) (O15530 whole entry): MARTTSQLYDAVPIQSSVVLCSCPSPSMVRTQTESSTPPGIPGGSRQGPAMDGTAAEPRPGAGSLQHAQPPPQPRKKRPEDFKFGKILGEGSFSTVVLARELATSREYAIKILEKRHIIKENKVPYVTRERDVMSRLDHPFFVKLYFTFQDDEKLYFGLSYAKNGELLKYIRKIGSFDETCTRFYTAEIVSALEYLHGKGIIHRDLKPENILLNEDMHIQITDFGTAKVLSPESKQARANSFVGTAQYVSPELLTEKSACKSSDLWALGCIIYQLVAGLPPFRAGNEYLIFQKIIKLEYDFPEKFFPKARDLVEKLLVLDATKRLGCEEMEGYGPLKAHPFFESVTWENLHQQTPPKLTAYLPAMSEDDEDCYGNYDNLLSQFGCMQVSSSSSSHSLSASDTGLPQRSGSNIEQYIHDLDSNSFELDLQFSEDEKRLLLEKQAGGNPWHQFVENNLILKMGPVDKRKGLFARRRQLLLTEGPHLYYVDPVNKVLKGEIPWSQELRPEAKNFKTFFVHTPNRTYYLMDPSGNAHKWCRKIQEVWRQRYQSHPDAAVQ

inhibition [1]: Active
IC50 [2]: > 2000 nM
Activity [3]: 60%
Activity [4]: 67%
Activity [5]: 68%
Activity [18]: 79%
Activity [19]: 87%
Activity [20]: 92%
Activity [21]: 97%
Activity [22]: > 100%
Activity [23]: > 100%
Activity [24]: > 100%
Activity [25]: > 100%
Activity [26]: > 100%
Activity [27]: > 100%
Activity [28]: > 100%
Activity [29]: > 100%
Activity [30]: > 100%
Activity [31]: > 100%
SMILES: CC(O)CNc1nc(NCc2ccc(-c3ccccn3)cc2)c2[nH]nc(C(C)C)c2n1 (configuration not stated)
Activity (MCF7 [6]): Dose-dependent effect
IC50 (MCF7 [6]; MCF7, 72 h): 27 nM
Activity [7]: Active
Activity [8]: Active
Activity (MCF7 [9]): Active
Activity (MCF7 [10]): Active
Activity (HCT-116 [11]): Dose-dependent effect
Activity (HCT-116 [12]): Dose-dependent effect
Activity (HCT-116 [13]): Active
Activity (HCT-116 [14]): Dose-dependent effect
Activity (HCT-116 [15]): Dose-dependent effect
Activity (G-361 [16]): Active
Activity (G-361 [17]): Active
